High-throughput results as filed in PubChem.
STAT3 activator – activators of IL-6 induced STAT3 signaling; U3A cells, IL-6 STAT3-luciferase reporter, luminescence; 100% = signal with IL-6 EC80 alone; activation (% of control), % at 5.6 µM; 190,000 tested, 0.91% active; AID 871;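 active = activation above the screen-wide mean of compound activation plus 3 SD, cut at about 130% in these data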;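 note: 0% = background luminescence of wells with medium and substrate only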
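Test system: human U3A cells carrying STAT3-luciferase construct; control set: IL-6-only wells as 100% reference; timing: compound pre-incubation 1 h before IL-6, then 6 h stimulation at 37 °C; also added: IL-6 stimulus at 33 ng/mL final; evaluation: % activation versus median of IL-6-stimulated wells; detection: reporter luminescence signal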
GAA850 FXN act – frataxin GAA850 promoter activation; HEK293 lucGAA850 FXN promoter luciferase reporter, 24 h; percent of 10 µM SAHA response; activation, % at 6 µM; 360,000 tested, 0.56% active; AID 540364;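 active = activation above the average of all compounds screened plus 3 SD, cutoff fixed separately per campaign, cut at about 7.5% in these data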;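 note: 0% = DMSO wells and 100% = 10 µM SAHA wells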
ABCB6 inh MLPCN – human ABCB6 transporter inhibition | Q9NP58 | K562-ABCB6 porphyrin accumulation, flow cytometry, 1 h; active compounds read low | 360,000 tested, 0.19% active | AID 602162 | fluorescence ratio to DMSO, % at 10 µM;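 active = fluorescence ratio to DMSO below 75%, the collection mean minus 3 SD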;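 note: signal is porphyrin accumulated inside mitochondria; 100% equals median channel fluorescence of DMSO control wells; lower ratio means ABCB6 inhibition with less porphyrin fluorescence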
AHR act – activators of human aryl hydrocarbon receptor; P35869; activation, % at 5 µM; AHR-responsive luciferase reporter cells, luminescence; 320,000 tested, 2.5% active; in the data active = activation above about 47%;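 note: 0% = vehicle wells and 100% = reference agonist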
An asterisk follows results filed as active; i = inactive; / = no result shown. A selection: hits, their analogues and other compounds. The true share with any hit is near 3.3%.

SMILES	STAT3 activator	GAA850 FXN act	ABCB6 inh MLPCN	AHR act
CCOc1ccc(Cn2ccnc2)cc1[N+](=O)[O-]	96	2	96	64*
COc1ccc(OC)c(C2C(C#N)=C(N)N(N(C)C)C3=C2C(=O)CC(C)(C)C3)c1 (stereo not drawn)	/	0	99	0
CCC(C)NC(=O)c1cc2c(=O)n3cccc(C)c3nc2s1 (stereo not drawn)	/	2	97	65*
O=C(Nc1ccc2oc(-c3ccccc3Cl)nc2c1)c1ncn[nH]1	94	4	90	-2
O=C(CSc1ccc2nnc(-c3cccnc3)n2n1)Nc1ccc(F)cc1F	/	-1	101	9
CCOC(=O)Cc1c(C)nc2cc(-c3ccc(Cl)cc3)[nH]n2c1=O	110	3	99	58*
CCN(c1ccccc1)S(=O)(=O)c1ccc(Oc2ccccc2C(C)=O)nc1	/	0	95	4
CC(=O)NS(=O)(=O)c1cccnc1Nc1cccc(Cl)c1	109	0	89	5
Cc1ccc(N(CC(O)Cn2nc(C)cc2C)S(=O)(=O)c2ccc3ccccc3c2)cc1 (stereo not drawn)	112	-3	101	-2
COc1ccc(Br)cc1/C=C/C(=O)Nc1ccc2ccccc2c1	106	2	93	50*
COc1ccc(CNc2ncc(-c3ccc(F)cc3)n2C)c2ccccc12	/	-10	96	61*
Cn1cnc2cc(NCc3ccc(Cl)cc3)ccc21	/	5	329	56*
N#CCCN1C(=O)C2(OCCO2)c2ccccc21	/	1	100	0
Cc1cccc2sc(NC(=O)c3ccc(Cl)s3)nc12	110	1	100	48*
COc1ccc(C(=O)CSc2nnc(CNC(=O)c3ccccc3)o2)cc1	/	-1	100	1
COc1ccc(C(C)(C)C)cc1NC(=O)c1c(C)noc1C	95	0	97	81*
Oc1ccc(Nc2nc(-c3cccnc3)cs2)cc1	/	9.0*	98	74*
Cc1nnc(SCc2nc3ccccc3s2)n1N	141*	5	100	34
C=CCn1c(SCC(=O)NC2CCCC2)nc2c([nH]c3ccccc32)c1=O	/	0	90	63*
Cc1nc(C(F)(F)F)ccc1C(=O)Nc1ccccc1F	/	3	99	-6
Cc1nn(C)c(Oc2cccc(Cl)c2)c1C=O	103	-1	74*	2
CN(C)S(=O)(=O)c1ccc(C(=O)OCc2nnc(-c3ccccc3)o2)cc1	/	1	96	3
Cc1ccccc1C(=O)c1c[nH]c(C(=O)NCc2cccs2)c1	100	-1	91	1
CCn1c2ccccc2c2cc(NC(=O)CSc3nnc(-c4cccc(F)c4)o3)ccc21	93	-2	109	59*
Cc1cccnc1NC(=O)c1c(O)c2ccccc2n(C)c1=O	133*	2	86	54*
SMILES	STAT3 activator	GAA850 FXN act	ABCB6 inh MLPCN	AHR act
COc1ccccc1NC(=S)N(Cc1ccco1)Cc1cc2ccc(C)c(C)c2[nH]c1=O	123	1	98	38
CCOc1ccc(C(=O)c2ccc(OCC)c(N)c2)cc1N	111	4	100	60*
N#Cc1ccccc1NC(=O)c1ccccc1OCC(=O)Nc1ccc2c(c1)oc1ccccc12	102	-1	101	10
NC(=O)c1ccccc1OCc1nc2ccccc2s1	/	6	96	40
CC1(O)c2ccccc2C(=O)N1CCc1ccccc1F (stereo not drawn)	109	3	101	76*
Cc1cc(Br)cn2c(Cc3ccsc3)c(-c3ccc(Cl)cc3)nc12	/	/	103	/
O=C(NCCCN1CCOCC1)c1cc(-c2ccc(Br)cc2)nc2ccccc12	/	0	97	75*
CC1(C(=O)NS(=O)(=O)c2ccccc2)CCN1C(=O)Cc1ccccc1 (stereo not drawn)	/	2	98	/
Fc1ccccc1-c1csc(=Nc2cccnc2)n1CC1CCCO1 (stereo not drawn)	99	2	100	23
COc1c2ccoc2c(OC[C@@H](O)C(C)(C)O)c2oc(=O)ccc12	99	-1	104	50*
C(=N\Nc1nc2ccccc2[nH]1)/c1ccccc1	84	4	94	30
CC(=O)Nc1ccc(NC(=O)CN(c2ccc(C34CC5CC(CC(C5)C3)C4)cc2)S(C)(=O)=O)cc1	102	9.5*	98	0
O=C(CSc1nc2nn(-c3ccccc3)c(=O)c-2c2n1CCCCC2)Nc1cccc(F)c1	/	-3	100	-2
CCCn1c(SCC(=O)Nc2ccccc2-c2ccccc2)nnc1-c1ccoc1C	112	-2	98	-1
Cc1ccc(-n2nc(C)c(/C=N/NC(=O)c3cccnc3)c2Cl)cc1	98	1	100	47*
Cc1cn([C@H]2C[C@H](O)[C@@H](CNCC3=Cc4cc(O)ccc4OC3)O2)c(=O)[nH]c1=O	/	2	105	/
c1ccc(CNc2nc(N3CCOCC3)nc(N3CCOCC3)n2)cc1	96	1	101	0
Cc1ccc(-c2[nH]c3ccccc3c2SCCNC(=O)c2cc3ccccc3oc2=O)cc1	108	2	93	9
CCCn1cc(SCC(=O)Nc2ccc3c(c2)OCO3)c2ccccc21	98	0	94	73*
COc1ccc(-c2cc(C(=O)NC3=NCCS3)c3ccccc3n2)cc1OC	114	-2	104	67*
COc1ccccc1S(=O)(=O)Cc1ccc(C(=O)NCCN2CCCCCC2)o1	109	2	105	47*
Cc1ccnc(NC(=O)c2ccc(N3C(=O)CCC3=O)cc2)c1	104	3	88	19
Cc1cc(C)c2ccc3c(C)c(C)nc3c2[nH]1	120	1	99	68*
CC(C)(C)Cc1c(-c2ccco2)nc2ccc(Cl)cn12	/	/	108	/
Cc1ccc(NC2CCCN(C(=O)c3ccoc3C)C2)cc1C (stereo not drawn)	/	-1	100	/
SMILES	STAT3 activator	GAA850 FXN act	ABCB6 inh MLPCN	AHR act
Cc1ccc(-c2cc(-c3ccc(C)o3)nc(N)c2C#N)cc1	93	-1	120	3
Cc1cc(C)nc(NC(=S)Nc2cccc(F)c2)c1	/	2	103	48*
COc1cccc(/C=N/NC(=O)c2ccc3nc[nH]c3c2)c1O	/	1	96	7
N#CC1=C(N)Oc2cc(N)ccc2C1c1ccsc1 (stereo not drawn)	101	2	119	84*
COc1ccc(N(CC(=O)N/N=C/c2ccc(OC3CSC3)cc2)S(=O)(=O)c2ccccc2)cc1	104	4	95	2
O=C(Nc1ccc(Br)c(Cl)c1)c1ccco1	116	5	100	75*
O=C1Nc2ccccc2O/C1=C\c1ccccc1	/	3	104	61*
CCc1ccc(S(=O)(=O)c2n[nH]n3c2nc(=O)c2ccccc23)cc1	100	-1	91	1
COc1cc2c(cc1OC)CN(CC(=O)Nc1ccc3c(c1)OC(F)(F)O3)CC2	109	-6	101	-5
COc1ccccc1CNC(=O)[C@@H]1CCCN1S(=O)(=O)c1ccccc1F	/	-1	99	5
Cc1cc(C(=O)N/N=C/c2c[nH]c3ccccc23)c(C)o1	99	5	101	56*
